For 9 compounds, inhibition, IC50 and CC50 results are on record in ChEMBL document CHEMBL1268915, “Optimization of a series of dipeptides with a P3 threonine residue as non-covalent inhibitors of the chymotrypsin-like activity of the human 20S proteasome” (Bioorg Med Chem Lett, 2010).

Molecules are shown by their SMILES. Calls of active or inactive are those of the source. No cut-off for these calls is given here. Residues, ends and D or L forms follow the SMILES beside them. *: point of attachment. NHBn = c1ccc(CN*)cc1; Bn = c1ccc(C*)cc1 Where only a bound is given, the exact number is not on record here.

For series [1], the target named is Tissue-type plasminogen activator (Homo sapiens) (UniProt P00750). The series can be described thus: Inhibition of tissue plasminogen activator at 100 uM.
Tissue-type plasminogen activator (Homo sapiens), sequence (P00750 36-562 limits assumed): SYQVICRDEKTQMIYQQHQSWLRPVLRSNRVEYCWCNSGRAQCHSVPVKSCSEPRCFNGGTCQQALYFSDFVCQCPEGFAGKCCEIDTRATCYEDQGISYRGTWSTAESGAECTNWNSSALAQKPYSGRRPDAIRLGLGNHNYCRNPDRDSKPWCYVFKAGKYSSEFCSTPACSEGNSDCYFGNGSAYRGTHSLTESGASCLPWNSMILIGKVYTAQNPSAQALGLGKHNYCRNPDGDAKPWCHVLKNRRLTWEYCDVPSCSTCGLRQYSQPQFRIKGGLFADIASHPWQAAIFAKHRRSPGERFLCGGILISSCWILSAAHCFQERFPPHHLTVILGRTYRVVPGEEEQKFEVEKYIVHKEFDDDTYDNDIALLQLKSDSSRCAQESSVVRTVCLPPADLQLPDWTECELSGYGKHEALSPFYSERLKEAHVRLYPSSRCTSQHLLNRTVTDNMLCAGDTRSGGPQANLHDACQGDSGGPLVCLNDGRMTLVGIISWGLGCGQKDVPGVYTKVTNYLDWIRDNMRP
In series [2] the target is Procathepsin L (Homo sapiens) (UniProt P07711). The series can be described thus: Inhibition of human cathepsin L at 100uM.
Procathepsin L (Homo sapiens), sequence (P07711 114-333 limits assumed): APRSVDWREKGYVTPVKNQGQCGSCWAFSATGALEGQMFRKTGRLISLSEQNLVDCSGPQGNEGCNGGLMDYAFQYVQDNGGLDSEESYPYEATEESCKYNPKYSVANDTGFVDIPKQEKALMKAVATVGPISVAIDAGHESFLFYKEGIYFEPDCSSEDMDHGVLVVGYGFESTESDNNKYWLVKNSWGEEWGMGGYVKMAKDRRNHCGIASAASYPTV
The species named for series [3] is Homo sapiens. The series can be described thus: Inhibition of human elastase at 100 uM.
The subject of series [4] is HEK293. The series can be described thus: (§1) Inhibition of TNF-alpha-induced NF-kappaB activation in human HEK293 cells after 3 hrs by luciferase reporter gene assay. The format is cell-based. Set-up: concentration or dose not given beside the values. The settings on record: dose or concentration not given here. An outline of the steps:
(§2)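 NF-κB-luciferase reporter in HEK293 cells (10,000 per well). Cells were pre-incubated with compound for 1 h, then stimulated with 10 ng/ml TNF-α for 3 h with compound still present. IC50 and percentage inhibition were reported as means of at least three independent experiments.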
In general terms: In a reporter assay the amount or activity of a reporter protein is the signal.

Series [5] in a line: as §1. The format is cell-based. As to conditions: HEK293, 3 h. The method in brief:
as §2

Series [6] is described as follows: Inhibition of chymotrypsin-like activity of human 20s proteasome beta2 subunit in human erythrocyte assessed as hydrolysis of Ac-WLA-AMC fluorogenic substrate.
Series [7] in a line: Inhibition of chymotrypsin-like activity of human 20s proteasome beta-1 subunit in human erythrocyte assessed as hydrolysis of Ac-WLA-AMC fluorogenic substrate.
Series [8] concerns the target Trypsin (Homo sapiens) (UniProt P07477+P07478+P35030). The series can be described thus: Inhibition of human trypsin at 100 uM. In kind it is protein assay.
A short description of series [9]: Cytotoxicity against human Calu6 cells assessed as cellular ATP level after 72 hrs by luminescence-based ATPlite assay. The format is cell-based, Calu-6. The settings on record: read-out: LC50. An outline of the steps: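 Calu6 cells, 2000 per well, incubated with compound for 72 h. Viability read as cellular ATP by luminescence (ATPlite). Values are means of at least three independent experiments.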

For series [10], the species on record is Homo sapiens. The series can be described thus: Inhibition of human chymotrypsin at 100 uM.
Series [11] concerns the target Plasminogen (Homo sapiens) (UniProt P00747). The series can be described thus: Inhibition of human plasmin at 100 uM.
Series [12] deals with Cathepsin B (Homo sapiens) (UniProt P07858). The series can be described thus: Inhibition of human cathepsin B at 100uM.
In series [13] the target is Prothrombin (Homo sapiens) (UniProt P00734). The series can be described thus: Inhibition of human thrombin at 100 uM.
For series [14], the target named is T1, Calpain-1 catalytic subunit (Homo sapiens) (UniProt P07384).
T1 sequence (whole entry): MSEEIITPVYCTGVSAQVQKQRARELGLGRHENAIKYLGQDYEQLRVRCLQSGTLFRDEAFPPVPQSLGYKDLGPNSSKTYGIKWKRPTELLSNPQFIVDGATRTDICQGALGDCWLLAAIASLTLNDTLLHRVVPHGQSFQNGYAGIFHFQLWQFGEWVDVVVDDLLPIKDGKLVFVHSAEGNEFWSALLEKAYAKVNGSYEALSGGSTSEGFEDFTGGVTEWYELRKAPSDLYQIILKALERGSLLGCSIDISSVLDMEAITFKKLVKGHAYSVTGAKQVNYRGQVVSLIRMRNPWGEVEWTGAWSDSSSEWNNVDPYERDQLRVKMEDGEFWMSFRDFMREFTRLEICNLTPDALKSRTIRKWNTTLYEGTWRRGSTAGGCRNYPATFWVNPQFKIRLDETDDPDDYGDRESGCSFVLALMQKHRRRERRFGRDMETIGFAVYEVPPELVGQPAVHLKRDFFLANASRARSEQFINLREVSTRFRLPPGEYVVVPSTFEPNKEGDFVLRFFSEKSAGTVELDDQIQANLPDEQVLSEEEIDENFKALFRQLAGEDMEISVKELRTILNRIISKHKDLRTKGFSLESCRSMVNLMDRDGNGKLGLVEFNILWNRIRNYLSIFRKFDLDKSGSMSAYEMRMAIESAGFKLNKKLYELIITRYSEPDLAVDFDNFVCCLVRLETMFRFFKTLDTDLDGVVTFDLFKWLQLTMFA
The series can be described thus: Inhibition of human calpain 1 at 100 uM.

A short description of series [15]: Inhibition of chymotrypsin-like activity of human 20s proteasome beta5 subunit in human erythrocyte assessed as hydrolysis of Ac-WLA-AMC fluorogenic substrate.
For series [16], the target named is T2, Coagulation factor XII (Homo sapiens) (UniProt P00748).
T2 sequence (whole entry): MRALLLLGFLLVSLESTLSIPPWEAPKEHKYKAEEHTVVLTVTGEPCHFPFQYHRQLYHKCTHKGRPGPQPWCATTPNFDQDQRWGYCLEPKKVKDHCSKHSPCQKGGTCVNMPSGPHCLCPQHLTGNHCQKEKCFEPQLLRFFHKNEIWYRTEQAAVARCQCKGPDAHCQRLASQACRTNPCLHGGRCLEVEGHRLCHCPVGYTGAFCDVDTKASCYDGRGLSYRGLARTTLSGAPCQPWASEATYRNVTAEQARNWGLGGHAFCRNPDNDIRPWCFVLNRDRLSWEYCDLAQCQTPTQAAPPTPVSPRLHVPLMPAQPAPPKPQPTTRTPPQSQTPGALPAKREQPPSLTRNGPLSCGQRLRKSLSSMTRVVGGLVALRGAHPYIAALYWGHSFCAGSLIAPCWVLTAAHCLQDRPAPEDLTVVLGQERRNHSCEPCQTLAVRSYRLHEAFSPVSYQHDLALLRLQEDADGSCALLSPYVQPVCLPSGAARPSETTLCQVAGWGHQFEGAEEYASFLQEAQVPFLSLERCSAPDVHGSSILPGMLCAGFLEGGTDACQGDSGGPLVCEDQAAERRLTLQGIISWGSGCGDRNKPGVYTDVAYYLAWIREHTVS
The series can be described thus: Inhibition of human coagulation factor beta 12a at 100 uM.

As a reminder, the inhibition is the share of the control response that was lost under treatment. By IC50 is commonly meant the midpoint of a concentration-inhibition curve.

Plasminogen (Homo sapiens), sequence (P00747 97-580 limits assumed): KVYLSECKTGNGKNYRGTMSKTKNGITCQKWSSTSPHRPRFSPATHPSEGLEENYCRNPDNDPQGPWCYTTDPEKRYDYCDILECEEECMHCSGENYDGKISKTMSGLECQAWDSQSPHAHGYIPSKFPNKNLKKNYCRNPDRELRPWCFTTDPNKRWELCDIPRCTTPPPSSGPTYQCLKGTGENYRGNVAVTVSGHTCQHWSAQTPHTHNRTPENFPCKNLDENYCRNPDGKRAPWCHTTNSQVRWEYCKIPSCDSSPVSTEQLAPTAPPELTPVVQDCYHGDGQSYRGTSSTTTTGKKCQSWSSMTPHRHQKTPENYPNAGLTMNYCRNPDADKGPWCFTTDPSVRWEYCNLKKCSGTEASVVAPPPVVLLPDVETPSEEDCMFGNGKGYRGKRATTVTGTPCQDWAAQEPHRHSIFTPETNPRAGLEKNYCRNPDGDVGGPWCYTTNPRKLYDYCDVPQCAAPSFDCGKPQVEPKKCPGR
Plasminogen (Homo sapiens), sequence (P00747 581-810 limits assumed): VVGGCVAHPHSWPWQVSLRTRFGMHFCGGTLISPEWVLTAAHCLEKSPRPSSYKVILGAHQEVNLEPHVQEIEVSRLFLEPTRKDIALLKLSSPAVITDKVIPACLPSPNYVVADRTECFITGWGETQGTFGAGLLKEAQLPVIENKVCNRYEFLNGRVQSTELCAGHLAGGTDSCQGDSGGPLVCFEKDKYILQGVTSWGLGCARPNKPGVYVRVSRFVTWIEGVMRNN

Regarding `Cc1ccc(CNC(=O)[C@H](CCc2ccccc2)NC(=O)[C@H](CCc2ccccc2)NC(=O)[C@H](CCc2ccccc2)NC(=O)c2cnc(C)cn2)cc1`, the inhibition entry in series [1], in series [2], in [3], in series [8], in series [10] and in series [11] was “Active” in each case. The inhibition result in series [12], in series [13], in series [14] and in [16] was “Active” each time. For the same compound, in series [4], the inhibition is 79%. Moreover, the IC50 is 47 nM in [5], more than 20 µM in [6], more than 20 µM in series [7] and 16 nM in series [15]. Moreover, the CC50 at 72 h in series [9] amounted to 140 nM.
Consider `Cc1ccc(CNC(=O)[C@H](CCc2ccccc2)NC(=O)[C@@H](NC(=O)C(=O)c2c[nH]c3ccccc23)[C@@H](C)O)cc1`, for which the inhibition entry in [1], in series [2], in series [3], in [8], in [10] and in [11] was “Active” throughout. Moreover, the inhibition result in series [12], in series [13], in [14] and in series [16] was “Active” each time. Also, the inhibition in series [4] turned out to be 100%. Moreover, the IC50 in series [5] is 90 nM; in series [6], more than 20 µM; in [7], more than 20 µM; in series [15], 7.3 nM. Further, the CC50 at 72 h in series [9] stood at 136 nM.
Take `Cc1ccc(CNC(=O)[C@H](CCc2ccccc2)NC(=O)[C@@H](NC(=O)C(C)(C)Oc2ccccc2Cl)[C@@H](C)O)cc1`: the inhibition result in series [1], in [2], in series [3], in series [8], in series [10] and in series [11] was “Active” each time. Moreover, the inhibition result in series [12], in series [13], in series [14] and in [16] was “Active” in each case. This compound also registered an inhibition in series [4] of 97%. Further, the IC50 in series [5] was 690 nM; in [6] it was more than 20 µM; in series [7] it was more than 20 µM; in series [15] it was 75 nM. Also, the CC50 at 72 h in series [9] stood at 1500 nM.
As to `Cc1ccsc1CNC(=O)[C@H](CCc1ccccc1)NC(=O)[C@@H](NC(=O)c1ccc(OCc2ccccc2)cc1)[C@@H](C)O`, the inhibition entry in [1], in series [2], in series [3], in series [8], in [10] and in series [11] was “Active” in each case. Moreover, the inhibition entry in series [12], in series [13], in series [14] and in series [16] was “Active” throughout. Further, the inhibition in series [4] turned out to be 81%. The results for the IC50 in [5], in series [6] and in series [7] were 28 nM, more than 20 µM and more than 20 µM, respectively. In [9], the CC50 at 72 h worked out at 110 nM.
Take `CC(NC(=O)[C@H](CCc1ccccc1)NC(=O)[C@@H](NC(=O)c1ccc(OCc2ccccc2)cc1)[C@@H](C)O)c1ccccc1` (stereo partly drawn): the inhibition entry in series [1], in series [2], in [3], in series [8], in series [10] and in series [11] was “Active” each time. Further, the inhibition result in series [12], in series [13], in series [14] and in series [16] was “Active” in each case. Further, the concentration for half-maximal inhibition (IC50) in series [5] was more than 50000 nM; in series [6], more than 20 µM; in series [7], more than 20 µM; in series [15] it was more than 100000 nM. Further, the CC50 at 72 h in series [9] is 9000 nM.
Turning to `C[C@H](NC(=O)[C@@H](N)Cc1ccc(OCc2ccccc2)cc1)C(=O)N[C@@H](Cc1c[nH]c2ccccc12)C(=O)NCc1ccccc1` (H-Tyr(Bn)-Ala-Trp-NHBn), the inhibition entry in [1], in series [2], in [3], in series [8], in series [10] and in series [11] was “Active” throughout. Further, the inhibition result in [12], in series [13], in [14] and in series [16] was “Active” throughout. For the same compound, the IC50 in series [6] and in [7] was more than 20 µM in each case.
Regarding `Cc1ccccc1CCC(=O)N[C@H](C(=O)N[C@@H](CCc1ccccc1)C(=O)NCc1ccccc1Cl)[C@@H](C)O`, the inhibition entry in series [1], in series [2], in series [3], in series [8], in series [10] and in [11] was “Active” each time. In addition, the inhibition entry in series [12], in series [13], in [14] and in [16] was “Active” in each case. Further, in series [4], the inhibition came out at 71%. The IC50 is 330 nM in [5], more than 20 µM in series [6] and more than 20 µM in series [7]. Also, the CC50 at 72 h in series [9] turned out to be 2700 nM.
Take `C[C@@H](O)[C@H](NC(=O)c1ccc(OCc2ccccc2)cc1)C(=O)N[C@@H](CCc1ccccc1)C(=O)NCCc1cccs1`: the inhibition entry in series [1], in [2], in series [3], in [8], in [10] and in series [11] was “Active” in each case. The inhibition entry in series [12], in [13], in series [14] and in [16] was “Active” in each case. In addition, the IC50 was more than 50000 nM in [5], more than 20 µM in series [6], more than 20 µM in [7] and 3200 nM in series [15]. Moreover, the CC50 at 72 h in series [9] was more than 25000 nM.
For `COc1ccc(CNC(=O)[C@@H](NC(=O)[C@H](Cc2cc(OC)c(OC)c(OC)c2)NC(=O)Cc2cccc(Oc3ccccc3)c2)C(C)C)c(O)c1`, the inhibition result in series [1], in [2], in series [3], in series [8], in series [10] and in series [11] was “Active” in each case. In addition, the inhibition entry in series [12], in [13], in [14] and in series [16] was “Active” each time. The results for the IC50 in [6], in series [7] and in series [15] were more than 20 µM, more than 20 µM and 15 nM, respectively.
